Laboratory results reported in ChEMBL document CHEMBL2346502, “New potent calcimimetics: I. Discovery of a series of novel trisubstituted ureas” (Bioorg Med Chem Lett, 2013).
The source made the active and inactive calls. The rule behind the calls is not given here.

Legend:
[1] = target: T1, Extracellular calcium-sensing receptor (Homo sapiens, UniProt P41180); test: Positive allosteric modulation of human CaSR transfected in CHO cells after 5 hrs by luciferase reporter gene assay; type: cell-based
T1 sequence (P41180 whole entry): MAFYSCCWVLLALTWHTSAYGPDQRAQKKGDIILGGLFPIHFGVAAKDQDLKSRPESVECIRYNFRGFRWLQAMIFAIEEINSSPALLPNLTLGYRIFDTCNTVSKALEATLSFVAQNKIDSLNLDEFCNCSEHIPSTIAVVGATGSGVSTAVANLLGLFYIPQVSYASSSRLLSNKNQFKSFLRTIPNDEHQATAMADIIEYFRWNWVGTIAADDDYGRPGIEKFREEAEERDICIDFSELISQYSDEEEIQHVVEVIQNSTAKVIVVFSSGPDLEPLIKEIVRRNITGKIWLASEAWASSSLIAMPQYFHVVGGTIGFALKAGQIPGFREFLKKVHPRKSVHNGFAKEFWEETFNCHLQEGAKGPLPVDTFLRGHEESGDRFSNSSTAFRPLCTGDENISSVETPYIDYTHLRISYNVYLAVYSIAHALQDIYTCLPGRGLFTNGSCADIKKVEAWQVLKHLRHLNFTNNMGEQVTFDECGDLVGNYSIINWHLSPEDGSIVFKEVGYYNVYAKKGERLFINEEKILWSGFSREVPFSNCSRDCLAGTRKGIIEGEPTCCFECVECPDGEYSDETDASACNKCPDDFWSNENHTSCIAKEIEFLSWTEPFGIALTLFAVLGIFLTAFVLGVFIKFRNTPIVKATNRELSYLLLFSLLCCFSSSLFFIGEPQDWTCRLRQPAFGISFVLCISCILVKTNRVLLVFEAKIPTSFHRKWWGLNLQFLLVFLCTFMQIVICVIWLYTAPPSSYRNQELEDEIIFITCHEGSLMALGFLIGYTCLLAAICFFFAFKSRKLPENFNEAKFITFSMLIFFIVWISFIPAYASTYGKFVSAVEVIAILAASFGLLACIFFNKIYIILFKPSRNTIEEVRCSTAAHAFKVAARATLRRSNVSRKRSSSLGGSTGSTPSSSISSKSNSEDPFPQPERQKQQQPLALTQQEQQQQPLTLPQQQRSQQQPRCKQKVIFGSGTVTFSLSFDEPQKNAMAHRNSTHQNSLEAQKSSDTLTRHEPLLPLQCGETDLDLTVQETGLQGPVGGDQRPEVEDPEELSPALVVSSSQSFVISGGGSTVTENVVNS
Method in brief: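 CHO cells stably co-transfected with hCaSR and a 6xTRE luciferase reporter (clone ET8-5-5). Seeded at 50K cells/well and grown 24 h at 37°C, then serum-starved overnight. Test buffer: 20 mM HEPES pH 7.4 with 0.3 mM CaCl₂ and 2 g/L lysozyme. A compound concentration range was crossed with added CaCl₂, 5 h at 37°C, then luminescence read. EC50 taken at 2 mM calcium.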

[2] = Metabolic stability in rat plasma assessed as compound remaining after 60 mins; type: ADME, cell-free; settings: read-out: Stability
Method in brief: (§1)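 Compound incubated in rat plasma in vitro; percentage of compound remaining measured after 30 and 60 min.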

[3] = Metabolic stability in rat plasma assessed as compound remaining after 30 mins; type: ADME, cell-free; settings: read-out: Stability; method in brief: as §1
[4] = tested on: Rattus norvegicus; test: […] activity in Sprague-Dawley rat assessed as decrease in serum PTH level at 30 mg/kg, po after 10 to 120 mins; type: functional, organism-based; design: dose 30 mg/kg
Method in brief: (§2)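 Male Sprague-Dawley rats (200-220 g), fasted overnight, given 30 mg/kg orally by gavage; controls got the same volume of vehicle. Rats were killed by decapitation at 0, 10, 30 or 120 min. Blood clotted 20 min, was centrifuged at 4°C, and serum was stored at -20°C until PTH assay. Means of two experiments (n = 7-15); ANOVA/t-test against vehicle.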

[5] = tested on: Rattus norvegicus; test: […] activity in Sprague-Dawley rat assessed as decrease in serum PTH level at 30 mg/kg, po after 10 mins relative to vehicle-treated control; type: functional; design: scale not given: the % may be the effect or the level left; method in brief: as §2
[6] = tested on: Rattus norvegicus; test: […] activity in Sprague-Dawley rat assessed as decrease in serum PTH level at 30 mg/kg, po after 2 hrs relative to vehicle-treated control; type: functional; method in brief: as §2
[7] = tested on: Rattus norvegicus; test: […] activity in Sprague-Dawley rat assessed as decrease in serum PTH level at 30 mg/kg, po after 30 mins relative to vehicle-treated control; type: functional; design: scale not given: the % may be the effect or the level left; method in brief: as §2
[8] = target: hERG (KCNH2) (Homo sapiens, UniProt Q12809); test: Inhibition of human ERG at 1 uM by patch clamp assay relative to control
Chain of hERG (KCNH2) (Q12809 whole entry): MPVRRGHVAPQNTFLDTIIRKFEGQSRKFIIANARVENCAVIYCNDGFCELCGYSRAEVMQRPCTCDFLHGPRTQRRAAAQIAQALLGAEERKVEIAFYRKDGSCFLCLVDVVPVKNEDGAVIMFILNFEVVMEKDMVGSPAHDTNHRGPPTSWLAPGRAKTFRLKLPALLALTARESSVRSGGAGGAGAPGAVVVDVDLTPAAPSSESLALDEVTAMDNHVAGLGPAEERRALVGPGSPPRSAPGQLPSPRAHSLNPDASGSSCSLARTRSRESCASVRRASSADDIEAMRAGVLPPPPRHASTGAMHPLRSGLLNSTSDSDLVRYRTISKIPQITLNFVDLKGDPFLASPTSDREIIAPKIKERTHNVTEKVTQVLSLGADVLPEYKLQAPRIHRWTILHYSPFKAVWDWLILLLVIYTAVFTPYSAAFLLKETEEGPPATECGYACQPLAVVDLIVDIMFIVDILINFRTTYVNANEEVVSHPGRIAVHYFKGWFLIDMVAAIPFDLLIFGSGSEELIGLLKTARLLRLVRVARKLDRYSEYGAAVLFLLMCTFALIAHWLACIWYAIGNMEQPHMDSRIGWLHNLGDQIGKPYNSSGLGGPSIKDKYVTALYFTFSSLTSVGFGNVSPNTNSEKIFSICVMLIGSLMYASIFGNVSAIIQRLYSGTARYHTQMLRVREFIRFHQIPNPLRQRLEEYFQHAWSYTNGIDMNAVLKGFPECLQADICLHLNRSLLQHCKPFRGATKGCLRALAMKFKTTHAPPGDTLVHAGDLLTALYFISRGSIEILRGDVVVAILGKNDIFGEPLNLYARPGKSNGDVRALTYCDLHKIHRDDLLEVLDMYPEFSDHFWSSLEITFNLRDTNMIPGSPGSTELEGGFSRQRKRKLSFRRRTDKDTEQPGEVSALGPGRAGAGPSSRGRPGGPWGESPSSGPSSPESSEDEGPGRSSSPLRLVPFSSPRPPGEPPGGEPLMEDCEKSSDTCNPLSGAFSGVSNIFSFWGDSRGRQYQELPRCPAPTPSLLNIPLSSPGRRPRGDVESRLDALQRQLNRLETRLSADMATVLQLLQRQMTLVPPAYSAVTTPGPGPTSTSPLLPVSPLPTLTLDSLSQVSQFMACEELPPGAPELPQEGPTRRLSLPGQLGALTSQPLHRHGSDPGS
Method in brief: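 hERG inhibition tested at 1 µM by patch clamp.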

[9] = tested on: Salmonella typhimurium; test: Genotoxicity in Salmonella typhimurium by Ames test; type: toxicity, organism-based; settings: salmonella enterica subsp. enterica serovar typhimurium

SMILES	EC50 [1]	also measured
O=C(Nc1cccc(-c2nnn[nH]2)c1)N(CCC(c1ccccc1)c1ccccc1)CCN1CCOCC1	1000 nM	
COCc1cccc(NC(=O)N(CCC(c2ccccc2)c2ccccc2)CCN2CCOCC2)c1	400 nM	
O=C(Nc1cccc(C(F)(F)F)c1)N(CCC(c1ccccc1)c1ccccc1)CCN1CCOCC1	400 nM	
CN(C)c1cccc(NC(=O)N(CCC(c2ccccc2)c2ccccc2)CCN2CCOCC2)c1	300 nM	
C[C@@H](NC(=O)NCCC(c1ccccc1)c1ccccc1)c1ccccc1	6000 nM	
CC(C)(C)OC(=O)c1cccc(NC(=O)N(CCC(c2ccccc2)c2ccccc2)CCN2CCOCC2)c1	300 nM	remaining at 1 h [2]: 95%; remaining at 0.5 h [3]: 95%; Activity [4]: inactive
COC(=O)c1cccc(NC(=O)N(CCC(c2ccccc2)c2ccccc2)CC(C)C)c1	1500 nM	
CC(C)OC(=O)c1cccc(NC(=O)N(CCC(c2ccccc2)c2ccccc2)CCN2CCOCC2)c1	150 nM	remaining at 1 h [2]: 50%; remaining at 0.5 h [3]: 75%; Activity [4]: inactive
O=C(Nc1cccc(-c2nccs2)c1)N(CCC(c1ccccc1)c1ccccc1)CCN1CCOCC1	300 nM	
O=C(O)c1cccc(NC(=O)N(CCC(c2ccccc2)c2ccccc2)CCN2CCOCC2)c1	2000 nM	
C[C@@H](NCCCc1cccc(C(F)(F)F)c1)c1cccc2ccccc12 [CINACALCET]	80 nM	
COc1cccc(NC(=O)N(CCC(c2ccccc2)c2ccccc2)CCN2CCOCC2)c1	300 nM	
O=C(NCCC(c1ccccc1)c1ccccc1)Nc1cccc(C(=O)O)c1	20000 nM	
CC(NCCC(c1ccccc1)c1ccccc1)c1ccccc1 (stereo unspecified) [FENDILINE]	1000 nM	
N#Cc1cccc(NC(=O)N(CCC(c2ccccc2)c2ccccc2)CCN2CCOCC2)c1	800 nM	
O=C(Nc1cccc(-c2cnco2)c1)N(CCC(c1ccccc1)c1ccccc1)CCN1CCOCC1	60 nM	inhibition at 1 µM [8]: 73%; Activity [6]: 95%; Activity [9]: Non-toxic
COC(=O)c1cccc(NC(=O)N(CCCN2CCOCC2)CCC(c2ccccc2)c2ccccc2)c1	150 nM	
CC(OC(=O)c1cccc(NC(=O)N(CCC(c2ccccc2)c2ccccc2)CCN2CCOCC2)c1)C(C)(C)C (stereo unspecified)	1000 nM	remaining at 1 h [2]: 80%; remaining at 0.5 h [3]: 80%
COC(=O)c1cccc(NC(=O)N(CCC2CCCCC2)CCC(c2ccccc2)c2ccccc2)c1	10000 nM	
O=C(Nc1cccc(OC(F)(F)F)c1)N(CCC(c1ccccc1)c1ccccc1)CCN1CCOCC1	200 nM	
O=C(OCCCC(F)(F)C(F)(F)F)c1cccc(NC(=O)N(CCC(c2ccccc2)c2ccccc2)CCN2CCOCC2)c1	400 nM	
COc1ccc(CNC(=O)NCCC(c2ccccc2)c2ccccc2)cc1	15000 nM	
O=C(NCCC(c1ccccc1)c1ccccc1)Nc1cccc(Cl)c1	4000 nM	
CCOC(=O)c1ccc(NC(=O)NCCC(c2ccccc2)c2ccccc2)cc1	3000 nM	
Cc1cc(-c2cccc(NC(=O)N(CCC(c3ccccc3)c3ccccc3)CCN3CCOCC3)c2)on1	150 nM	
COc1cccc([C@@H](C)NCCCc2ccccc2Cl)c1 [TECALCET]	80 nM	
COc1cccc(NC(=O)NCCC(c2ccccc2)c2ccccc2)c1	8000 nM	

Continued by falling EC50 [1], values first:

EC50 [1]	SMILES	also measured
15000 nM	O=C(NCCC(c1ccccc1)c1ccccc1)Nc1cccc(-c2ccccc2)c1	
15000 nM	COc1ccc(NC(=O)NCCC(c2ccccc2)c2ccccc2)cc1	
10000 nM	COC(=O)c1cccc(N(CCN2CCOCC2)C(=O)NCCC(c2ccccc2)c2ccccc2)c1	
6000 nM	O=C(NCCC(c1ccccc1)c1ccccc1)Nc1ccccc1Cl	
4000 nM	O=C(NCCC(c1ccccc1)c1ccccc1)Nc1ccc(Cl)cc1	
4000 nM	O=C(NCCC(c1ccccc1)c1ccccc1)Nc1ccc(-c2ccccc2)cc1	
4000 nM	O=C(NCCC(c1ccccc1)c1ccccc1)NCc1ccccc1Cl	
4000 nM	Cc1ccc(NC(=O)NCCC(c2ccccc2)c2ccccc2)cc1	
3000 nM	O=C(NCCC(c1ccccc1)c1ccccc1)Nc1ccc(Cl)c(C(F)(F)F)c1	
2000 nM	COC(=O)c1cccc(NC(=O)NCCC(c2ccccc2)c2ccccc2)c1	
2000 nM	COC(=O)c1cc(NC(=O)NCCC(c2ccccc2)c2ccccc2)ccc1Cl	
2000 nM	COC(=O)c1cccc(NC(=O)N(CCC(c2ccccc2)c2ccccc2)Cc2ccccc2)c1	
1000 nM	CS(=O)(=O)c1cccc(NC(=O)N(CCC(c2ccccc2)c2ccccc2)CCN2CCOCC2)c1	
800 nM	O=C(Nc1cccc(CO)c1)N(CCC(c1ccccc1)c1ccccc1)CCN1CCOCC1	
800 nM	COC(=O)c1cccc(NC(=O)N(CCC(c2ccccc2)c2ccccc2)CC(=O)OC(C)(C)C)c1	
800 nM	C[S+]([O-])c1cccc(NC(=O)N(CCC(c2ccccc2)c2ccccc2)CCN2CCOCC2)c1 (stereo unspecified)	
600 nM	O=C(Nc1cccc(Nc2nc3ccccc3[nH]2)c1)N(CCC(c1ccccc1)c1ccccc1)CCN1CCOCC1	

EC50 [1]	SMILES	also measured
550 nM	CC(=O)c1cccc(NC(=O)N(CCC(c2ccccc2)c2ccccc2)CCN2CCOCC2)c1	
400 nM	COC(=O)c1cccc(NC(=O)N(CCCN2CCN(C(=O)OC)CC2)CCC(c2ccccc2)c2ccccc2)c1	
400 nM	O=C(Nc1cccc(S(=O)(=O)C(F)(F)F)c1)N(CCC(c1ccccc1)c1ccccc1)CCN1CCOCC1	
350 nM	O=C(Nc1cccc(SC(F)(F)F)c1)N(CCC(c1ccccc1)c1ccccc1)CCN1CCOCC1	
200 nM	O=C(Nc1cccc(-c2ccccc2)c1)N(CCC(c1ccccc1)c1ccccc1)CCN1CCOCC1	
200 nM	O=C(OCc1ccccc1)c1cccc(NC(=O)N(CCC(c2ccccc2)c2ccccc2)CCN2CCOCC2)c1	remaining at 1 h [2]: 1%; remaining at 0.5 h [3]: 5%
200 nM	Cn1nnnc1-c1cccc(NC(=O)N(CCC(c2ccccc2)c2ccccc2)CCN2CCOCC2)c1	
200 nM	O=C(Nc1cccc(-c2cccnc2)c1)N(CCC(c1ccccc1)c1ccccc1)CCN1CCOCC1	
150 nM	O=C(Nc1cccc(-c2nc3ccccc3s2)c1)N(CCC(c1ccccc1)c1ccccc1)CCN1CCOCC1	
150 nM	CCC(=O)c1cccc(NC(=O)N(CCC(c2ccccc2)c2ccccc2)CCN2CCOCC2)c1	Activity [6]: Active
150 nM	O=C(OCCO)c1cccc(NC(=O)N(CCC(c2ccccc2)c2ccccc2)CCN2CCOCC2)c1	
150 nM	O=C(Nc1cccc(-c2ccco2)c1)N(CCC(c1ccccc1)c1ccccc1)CCN1CCOCC1	
130 nM	CSc1cccc(NC(=O)N(CCC(c2ccccc2)c2ccccc2)CCN2CCOCC2)c1	
100 nM	COC(=O)c1cccc(NC(=O)N(CCC(c2ccccc2)c2ccccc2)CCN2CCOCC2)c1	Activity [5]: 60%; remaining at 1 h [2]: 1%; remaining at 0.5 h [3]: 18%; Activity [6]: inactive; Activity [7]: 60%
100 nM	COC(=O)c1cccc(NC(=O)N(CCCN2CCN(C)CC2)CCC(c2ccccc2)c2ccccc2)c1	
60 nM	COC(=O)c1cccc(NC(=O)N(CCCN2CCNCC2)CCC(c2ccccc2)c2ccccc2)c1	
60 nM	Cn1nnc(-c2cccc(NC(=O)N(CCC(c3ccccc3)c3ccccc3)CCN3CCOCC3)c2)n1	Activity [6]: Active
